Each structure is given as a SMILES string.

In ChEMBL document CHEMBL1944596, “7,8-dichloro-1-oxo-β-carbolines as a versatile scaffold for the development of potent and selective kinase inhibitors with unusual binding modes” (J Med Chem, 2012) one finds IC50 data, which are given here for one compound.

Assay [1] can be described thus: Growth inhibition of human RS4:11 cells after 48 hrs by WST-1 assay. It counts as functional, cell-based. To be noted: RS4-11, 48 h. In outline:
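Compound (0–10 μM) added to the culture medium and incubated 48 h. Proliferation and viability read by WST-1 reagent. Survival expressed as percentage of control cultures and IC50 derived by curve fitting.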

A short description of assay [2]: Inhibition of S6K using ATP as substrate.
For assay [3], the target named is Phosphatidylinositol 4-kinase beta (Homo sapiens, UniProt Q9UBF8). In words: Inhibition of PI4Kbeta using ATP as substrate.
Chain of Phosphatidylinositol 4-kinase beta (Q9UBF8 whole entry): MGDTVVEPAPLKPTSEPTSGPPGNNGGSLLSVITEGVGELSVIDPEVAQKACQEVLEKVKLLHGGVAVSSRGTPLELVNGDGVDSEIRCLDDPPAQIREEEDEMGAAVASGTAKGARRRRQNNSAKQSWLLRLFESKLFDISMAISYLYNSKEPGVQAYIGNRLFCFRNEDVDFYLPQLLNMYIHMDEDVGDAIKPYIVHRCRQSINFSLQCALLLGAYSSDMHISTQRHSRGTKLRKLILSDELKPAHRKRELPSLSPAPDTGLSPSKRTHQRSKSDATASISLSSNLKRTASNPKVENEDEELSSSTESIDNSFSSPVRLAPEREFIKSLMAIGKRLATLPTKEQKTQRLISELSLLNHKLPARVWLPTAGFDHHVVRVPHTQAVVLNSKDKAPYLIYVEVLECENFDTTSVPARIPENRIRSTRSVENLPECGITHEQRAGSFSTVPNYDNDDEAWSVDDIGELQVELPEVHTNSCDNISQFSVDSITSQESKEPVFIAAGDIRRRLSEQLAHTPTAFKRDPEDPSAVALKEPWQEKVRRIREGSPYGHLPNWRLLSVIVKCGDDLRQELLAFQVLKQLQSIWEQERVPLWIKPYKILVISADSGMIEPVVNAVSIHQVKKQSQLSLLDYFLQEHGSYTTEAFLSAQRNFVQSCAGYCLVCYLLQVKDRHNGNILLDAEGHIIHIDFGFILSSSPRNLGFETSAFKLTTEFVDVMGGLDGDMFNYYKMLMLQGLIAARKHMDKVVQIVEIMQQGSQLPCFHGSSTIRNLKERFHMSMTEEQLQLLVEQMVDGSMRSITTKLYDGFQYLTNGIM
Assay [4] has as its target Protein kinase C theta type (Homo sapiens, UniProt Q04759). The experiment in a line: Inhibition of PKCtheta using ATP as substrate.
Assay [5] has as its target Serine/threonine-protein kinase pim-1 (Homo sapiens, UniProt P11309). In words: Inhibition of PIM1 using ATP as substrate.
Assay [6] concerns the target Phosphatidylinositol 3-kinase catalytic subunit type 3 (Homo sapiens, UniProt Q8NEB9). The experiment in a line: Inhibition of VPS34 using ATP as substrate.

Chain of Phosphatidylinositol 3-kinase catalytic subunit type 3 (Q8NEB9 whole entry): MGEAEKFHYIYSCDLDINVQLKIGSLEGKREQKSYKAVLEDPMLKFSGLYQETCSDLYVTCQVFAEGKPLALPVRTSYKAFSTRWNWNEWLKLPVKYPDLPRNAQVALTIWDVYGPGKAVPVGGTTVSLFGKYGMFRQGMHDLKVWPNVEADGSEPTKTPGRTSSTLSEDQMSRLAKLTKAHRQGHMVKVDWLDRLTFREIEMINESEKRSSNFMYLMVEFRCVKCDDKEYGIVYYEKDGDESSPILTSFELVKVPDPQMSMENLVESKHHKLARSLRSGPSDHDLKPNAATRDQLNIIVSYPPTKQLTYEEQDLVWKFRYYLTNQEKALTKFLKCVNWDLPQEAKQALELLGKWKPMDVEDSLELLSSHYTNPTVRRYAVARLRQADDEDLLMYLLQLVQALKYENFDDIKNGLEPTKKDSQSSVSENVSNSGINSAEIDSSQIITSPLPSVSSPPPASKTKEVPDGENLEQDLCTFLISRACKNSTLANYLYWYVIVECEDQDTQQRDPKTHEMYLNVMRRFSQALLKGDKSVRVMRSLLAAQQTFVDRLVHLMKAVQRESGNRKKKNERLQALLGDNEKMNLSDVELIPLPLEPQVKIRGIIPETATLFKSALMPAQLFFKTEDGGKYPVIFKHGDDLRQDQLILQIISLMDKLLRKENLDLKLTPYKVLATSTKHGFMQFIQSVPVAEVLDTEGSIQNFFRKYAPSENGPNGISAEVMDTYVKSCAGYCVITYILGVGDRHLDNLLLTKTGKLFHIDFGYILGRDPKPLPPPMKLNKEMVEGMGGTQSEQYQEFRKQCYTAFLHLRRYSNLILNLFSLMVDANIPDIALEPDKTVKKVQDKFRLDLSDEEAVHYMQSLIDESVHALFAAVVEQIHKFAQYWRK
Chain of Serine/threonine-protein kinase pim-1 (P11309 whole entry): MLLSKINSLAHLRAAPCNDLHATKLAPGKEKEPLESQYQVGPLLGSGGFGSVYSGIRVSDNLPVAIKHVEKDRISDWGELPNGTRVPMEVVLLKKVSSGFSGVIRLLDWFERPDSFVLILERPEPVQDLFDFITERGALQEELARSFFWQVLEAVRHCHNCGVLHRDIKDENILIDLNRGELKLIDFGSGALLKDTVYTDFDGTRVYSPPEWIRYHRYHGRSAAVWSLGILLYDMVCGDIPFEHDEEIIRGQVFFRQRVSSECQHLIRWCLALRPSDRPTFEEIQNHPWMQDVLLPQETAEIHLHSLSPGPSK
Chain of Protein kinase C theta type (Q04759 whole entry): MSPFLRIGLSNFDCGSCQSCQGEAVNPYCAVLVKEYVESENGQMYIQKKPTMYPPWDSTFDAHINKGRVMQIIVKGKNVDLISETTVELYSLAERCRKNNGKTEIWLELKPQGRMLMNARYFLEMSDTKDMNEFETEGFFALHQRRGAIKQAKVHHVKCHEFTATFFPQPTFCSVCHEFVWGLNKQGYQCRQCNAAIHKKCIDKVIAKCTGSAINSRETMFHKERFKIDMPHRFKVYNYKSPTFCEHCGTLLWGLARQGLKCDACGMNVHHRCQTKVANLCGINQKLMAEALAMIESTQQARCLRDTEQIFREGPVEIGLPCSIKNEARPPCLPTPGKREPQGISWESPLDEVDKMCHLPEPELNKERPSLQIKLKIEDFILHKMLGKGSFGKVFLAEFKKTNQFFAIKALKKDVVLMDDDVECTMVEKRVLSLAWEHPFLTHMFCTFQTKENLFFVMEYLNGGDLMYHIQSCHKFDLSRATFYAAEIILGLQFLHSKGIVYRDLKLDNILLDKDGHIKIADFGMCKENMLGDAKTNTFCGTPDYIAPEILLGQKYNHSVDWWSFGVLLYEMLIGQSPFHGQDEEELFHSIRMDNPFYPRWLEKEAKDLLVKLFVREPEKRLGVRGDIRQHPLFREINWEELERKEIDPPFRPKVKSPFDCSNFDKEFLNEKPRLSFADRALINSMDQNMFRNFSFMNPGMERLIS

Turning to `Cn1c2c(c3ccc(Cl)c(Cl)c31)C(C#N)C1(CCNCC1)NC2=O` (racemic), the half-maximal inhibitory concentration (IC50) (in general, the point on the concentration scale where inhibition reaches its midpoint) is 3570 nM in assay [1]; 230 nM in assay [2]; 2500 nM in assay [3]; 1400 nM in assay [4]; 60 nM in assay [5]; more than 9100 nM in assay [6].
